Experimental findings from ChEMBL document CHEMBL3352245, “Discovery of a series of aryl-N-(3-(alkylamino)-5-(trifluoromethyl)phenyl)benzamides as TRPA1 antagonists” (Bioorg Med Chem Lett, 2014) are described below.

SMILES strings stand for the structures. Converted amounts (≈) assume the structure as drawn.

The target in data set [1] is Transient receptor potential cation channel subfamily A member 1 (Homo sapiens, UniProt O75762). Nature of the data set: Antagonist activity at human TRPA1 expressed in HEK293-TREx cells assessed as change in calcium level by Fluo-4NW assay. The data set is classed as cell-based. Put shortly: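 Human receptor; values are means of at least 2 experiments, with replicate error within 20% of value.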

The test system of data set [2] is Plasma. Nature of the data set: Fraction unbound in human plasma at 10 uM by equilibrium dialysis method. The data set is classed as ADME, cell-free. Put shortly: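 Test compound at 10 μM in human plasma. Binding is measured by equilibrium dialysis.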
In general terms: In equilibrium dialysis only unbound substance equilibrates across the membrane.

Data set [3] can be described thus: Apparent permeability from apical to basolateral across human Caco2 cells at pH 7.4 at 10 uM by Transwell assay. Conditions: Caco-2, pH 7.4. The data set is classed as ADME, cell-based. Put shortly:
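Caco-2 monolayer in a Transwell format. Compound at 10 μM is applied apically and apical-to-basolateral apparent permeability is measured at pH 7.4.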
A general note: Caco-2 cells form a polarised layer with tight junctions and transporters.

Data set [4] is described as follows: Thermodynamic solubility of the compound in buffer at pH 7.4 by HPLC/UV detection method. The data set is classed as physicochemical. Conditions: read-out: Therm_solubility. An outline of the steps:
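Thermodynamic solubility in pH 7.4 buffer. Dissolved compound is quantified by HPLC with UV detection.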

Data set [5] can be described thus: Intrinsic clearance in human liver microsomes at 1 uM in presence of NADPH. The note with it: read-out: CLH. It is filed as ADME. An outline of the steps:
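Incubated with human liver microsomes at 1 mg/mL protein plus NADPH. Test compound at 1 μM.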

In data set [6] the target is T1, Cytochrome P450 1A2 (Homo sapiens, UniProt P05177).
T1 sequence (P05177 whole entry): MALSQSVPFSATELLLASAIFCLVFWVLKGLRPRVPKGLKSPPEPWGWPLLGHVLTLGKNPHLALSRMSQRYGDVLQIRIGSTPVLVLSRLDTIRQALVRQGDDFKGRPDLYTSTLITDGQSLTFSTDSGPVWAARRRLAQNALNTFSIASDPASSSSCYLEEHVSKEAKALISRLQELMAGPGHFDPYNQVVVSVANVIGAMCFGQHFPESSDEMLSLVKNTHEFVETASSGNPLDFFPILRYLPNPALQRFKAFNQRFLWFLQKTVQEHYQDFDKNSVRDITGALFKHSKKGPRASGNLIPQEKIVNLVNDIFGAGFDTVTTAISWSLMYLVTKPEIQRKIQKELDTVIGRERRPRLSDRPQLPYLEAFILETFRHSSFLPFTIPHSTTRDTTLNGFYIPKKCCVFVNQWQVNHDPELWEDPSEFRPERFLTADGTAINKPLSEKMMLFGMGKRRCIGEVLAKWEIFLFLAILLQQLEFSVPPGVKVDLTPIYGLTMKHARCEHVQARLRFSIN
The data set is described as follows: Competitive inhibition of CYP1A2 in human liver microsomes by LC-MS/MS analysis. The data set is classed as ADME. Put shortly:
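Competitive inhibition screen in human liver microsomes using standard probe substrates. Metabolites are detected by LC-MS/MS. The panel also covered 2C9, 2C19, 2D6 and 3A4.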

For data set [7], the target named is CYP2D6 (Homo sapiens, UniProt P10635). The data set is described as follows: Time-dependent inhibition of CYP2D6 in human liver microsomes at 10 uM by LC-MS/MS analysis. The data set is classed as ADME. An outline of the steps:
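IC50-shift screen for time-dependent inhibition in human liver microsomes with test compound at 10 μM. The panel also covered 1A2, 2C9 and 3A4.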
(In general: Microsomes from liver hold many membrane-bound enzymes, among them those of drug oxidation.)

Usually IC50 stands for the concentration that inhibits the measured activity by half. By Papp A→B is commonly meant how fast a substance crosses the layer from the apical side. In general, inhibition refers to the change of the read-out against control, counted positive when it falls. Read a low inhibition as a response near the control.

Sequence of Transient receptor potential cation channel subfamily A member 1 (O75762 whole entry): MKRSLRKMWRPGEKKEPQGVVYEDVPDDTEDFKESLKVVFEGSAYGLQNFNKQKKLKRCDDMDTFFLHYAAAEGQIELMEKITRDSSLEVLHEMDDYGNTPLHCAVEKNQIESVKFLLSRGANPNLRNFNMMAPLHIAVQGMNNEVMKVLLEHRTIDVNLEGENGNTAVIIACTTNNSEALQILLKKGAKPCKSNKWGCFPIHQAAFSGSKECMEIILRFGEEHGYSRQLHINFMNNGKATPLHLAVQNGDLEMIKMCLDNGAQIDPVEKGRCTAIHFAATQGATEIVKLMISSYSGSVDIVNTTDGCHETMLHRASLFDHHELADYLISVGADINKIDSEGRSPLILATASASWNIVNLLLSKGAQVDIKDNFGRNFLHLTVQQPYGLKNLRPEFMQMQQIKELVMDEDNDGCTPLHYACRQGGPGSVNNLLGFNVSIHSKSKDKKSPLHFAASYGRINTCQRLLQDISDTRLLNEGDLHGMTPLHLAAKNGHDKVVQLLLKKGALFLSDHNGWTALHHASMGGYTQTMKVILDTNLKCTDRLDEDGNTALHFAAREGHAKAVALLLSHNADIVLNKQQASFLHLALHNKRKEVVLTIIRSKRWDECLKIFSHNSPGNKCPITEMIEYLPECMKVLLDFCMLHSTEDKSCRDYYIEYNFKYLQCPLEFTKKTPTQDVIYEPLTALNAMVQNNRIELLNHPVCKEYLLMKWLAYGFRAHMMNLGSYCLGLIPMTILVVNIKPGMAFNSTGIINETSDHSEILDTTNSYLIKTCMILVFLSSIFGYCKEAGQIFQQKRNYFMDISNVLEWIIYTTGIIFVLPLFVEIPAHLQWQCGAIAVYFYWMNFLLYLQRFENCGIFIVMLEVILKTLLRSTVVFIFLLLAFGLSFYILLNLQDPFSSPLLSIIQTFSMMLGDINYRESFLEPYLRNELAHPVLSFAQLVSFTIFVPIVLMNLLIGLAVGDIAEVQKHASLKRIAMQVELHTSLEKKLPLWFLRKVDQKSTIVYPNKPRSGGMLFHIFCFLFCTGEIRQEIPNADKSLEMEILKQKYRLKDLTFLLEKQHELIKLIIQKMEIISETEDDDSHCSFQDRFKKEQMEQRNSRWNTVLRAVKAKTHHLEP
Sequence of CYP2D6 (P10635 whole entry): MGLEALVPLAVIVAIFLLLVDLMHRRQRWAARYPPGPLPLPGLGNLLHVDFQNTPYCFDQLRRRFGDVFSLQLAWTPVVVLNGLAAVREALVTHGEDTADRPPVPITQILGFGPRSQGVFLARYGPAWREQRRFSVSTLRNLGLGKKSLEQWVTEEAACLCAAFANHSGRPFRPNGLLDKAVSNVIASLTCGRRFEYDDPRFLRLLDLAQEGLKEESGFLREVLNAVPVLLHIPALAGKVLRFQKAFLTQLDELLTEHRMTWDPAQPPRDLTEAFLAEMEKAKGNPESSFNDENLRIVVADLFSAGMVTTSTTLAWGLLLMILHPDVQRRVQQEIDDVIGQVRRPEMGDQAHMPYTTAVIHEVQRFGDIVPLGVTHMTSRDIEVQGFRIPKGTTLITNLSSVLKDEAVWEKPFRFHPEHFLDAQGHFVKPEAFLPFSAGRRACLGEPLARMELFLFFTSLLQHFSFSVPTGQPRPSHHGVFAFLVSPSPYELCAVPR

Turning to `O=C(Nc1cc(NCCc2ccccc2)cc(C(F)(F)F)c1)c1cccs1`, in data set [1], the 50% inhibitory concentration (IC50) was 3900 nM.

As to `O=C(Nc1cc(NCc2ccccc2)cc(C(F)(F)F)c1)c1cccs1`, the concentration for half-maximal inhibition (IC50) in data set [1] came to 2900 nM.

On to `CC(C)CNc1cc(NC(=O)c2cccs2)cc(C(F)(F)F)c1`, for which the concentration for half-maximal inhibition (IC50) in data set [1] stood at 790 nM.

Take `CC(C)Nc1cc(NC(=O)c2c(F)cccc2F)cc(C(F)(F)F)c1`: the Fu in data set [2] is reported as less than 1%. Further, the apical-to-basolateral permeability (Papp A→B) at 10 µM in data set [3] is 6.9 ×10⁻⁶ cm/s. In data set [4], the solubility thermodynamic came to 1 µM (≈ 0.358 µg/mL). Also, the microsomal CLint at 1 µM in data set [5] was 73 µL/min/mg. The half-maximal inhibitory concentration (IC50) in data set [1] worked out at 91 nM.

With `CCCNc1cc(NC(=O)c2cccnc2)cc(C(F)(F)F)c1`, the half-maximal inhibitory concentration (IC50) in data set [1] turned out to be 940 nM.

As to `CCCN(CCC)c1cc(NC(=O)c2cccs2)cc(C(F)(F)F)c1`, the IC50 in data set [1] is more than 32000 nM.

Turning to `CCCOc1cc(NC(=O)c2c(F)cccc2F)cc(C(F)(F)F)c1`, in data set [1], the IC50 was more than 32000 nM.

Take `COC(=O)Nc1cc(NC(=O)c2cccs2)cc(C(F)(F)F)c1`: in data set [1], the half-maximal inhibitory concentration (IC50) was found to be 2300 nM.

Consider `CCCNc1cc(N)cc(C(F)(F)F)c1`, for which the IC50 in data set [1] is more than 32000 nM.

The compound `CCCNc1cc(NC(=O)c2c(F)cccc2F)cc(C(F)(F)F)c1` returned a Fu in data set [2] of less than 1%. In addition, the Papp A→B at 10 µM in data set [3] turned out to be 2.7 ×10⁻⁶ cm/s. Further, the solubility thermodynamic in data set [4] was determined as 7 µM (≈ 2.51 µg/mL). Also, the concentration for half-maximal inhibition (IC50) in data set [6] was found to be 1500 nM; in data set [1], 110 nM. In addition, in data set [5], the microsomal CLint at 1 µM was found to be 96 µL/min/mg.

As for `CCCNc1cc(NC(=O)c2cccs2)cc(C(F)(F)F)c1`, the half-inhibitory concentration (IC50) in data set [1] is 390 nM.

In the case of `CCCNc1cc(NC(=O)c2ccc(F)c(F)c2)cc(C(F)(F)F)c1`, in data set [1], the concentration for half-maximal inhibition (IC50) amounted to 1200 nM.

Take `CC(C)Nc1cc(NC(=O)c2cccs2)cc(C(F)(F)F)c1`: the IC50 in data set [1] worked out at 290 nM.

With `CCCNc1cc(C)cc(NC(=O)c2c(F)cccc2F)c1`, the IC50 in data set [1] came to 1900 nM.

For the compound `CCCNc1cc(NC(=O)c2ccncc2)cc(C(F)(F)F)c1`, in data set [1], the IC50 worked out at 2600 nM.

In data set [2], `CCNc1cc(NC(=O)c2c(F)cccc2F)cc(C(F)(F)F)c1` gave a Fu of less than 1%. In addition, the solubility thermodynamic in data set [4] stood at 5 µM (≈ 1.72 µg/mL). The microsomal CLint at 1 µM in data set [5] is 115 µL/min/mg. For the same compound, the concentration for half-maximal inhibition (IC50) in data set [1] worked out at 74 nM.

In the case of `CC(C)C(C)Nc1cc(NC(=O)c2cccs2)cc(C(F)(F)F)c1` (stereo not given), the 50% inhibitory concentration (IC50) in data set [1] is 1300 nM.

With `CCCNc1cc(NC(=O)c2ccccc2)cc(C(F)(F)F)c1`, the Fu in data set [2] is recorded as less than 1%. Besides, in data set [3], the Papp A→B at 10 µM came to 6.2 ×10⁻⁶ cm/s. The solubility thermodynamic in data set [4] is 8 µM (≈ 2.58 µg/mL). The values for the IC50 in data set [6] and in data set [1] were 140 nM and 200 nM, respectively. For the same compound, the microsomal CLint at 1 µM in data set [5] came out at 154 µL/min/mg. In data set [7], the inhibition at 10 µM is 35%.

With `O=C(Nc1cc(NCc2cccs2)cc(C(F)(F)F)c1)c1cccs1`, in data set [1], the half-maximal inhibitory concentration (IC50) was determined as 2700 nM.

In the case of `CCCNc1cc(NC(=O)c2ccccn2)cc(C(F)(F)F)c1`, the concentration for half-maximal inhibition (IC50) in data set [1] is more than 32000 nM.

For the compound `CCCN(C)c1cc(NC(=O)c2c(F)cccc2F)cc(C(F)(F)F)c1`, in data set [1], the half-maximal inhibitory concentration (IC50) was more than 32000 nM.

With `CCCNc1cc(NC(=O)c2ccc(F)cc2)cc(C(F)(F)F)c1`, the half-inhibitory concentration (IC50) in data set [1] turned out to be 1400 nM.
